In experiment [1] the target is T1, Prostaglandin G/H synthase 1 (Mus musculus, UniProt P22437).
T1 sequence (P22437 whole entry): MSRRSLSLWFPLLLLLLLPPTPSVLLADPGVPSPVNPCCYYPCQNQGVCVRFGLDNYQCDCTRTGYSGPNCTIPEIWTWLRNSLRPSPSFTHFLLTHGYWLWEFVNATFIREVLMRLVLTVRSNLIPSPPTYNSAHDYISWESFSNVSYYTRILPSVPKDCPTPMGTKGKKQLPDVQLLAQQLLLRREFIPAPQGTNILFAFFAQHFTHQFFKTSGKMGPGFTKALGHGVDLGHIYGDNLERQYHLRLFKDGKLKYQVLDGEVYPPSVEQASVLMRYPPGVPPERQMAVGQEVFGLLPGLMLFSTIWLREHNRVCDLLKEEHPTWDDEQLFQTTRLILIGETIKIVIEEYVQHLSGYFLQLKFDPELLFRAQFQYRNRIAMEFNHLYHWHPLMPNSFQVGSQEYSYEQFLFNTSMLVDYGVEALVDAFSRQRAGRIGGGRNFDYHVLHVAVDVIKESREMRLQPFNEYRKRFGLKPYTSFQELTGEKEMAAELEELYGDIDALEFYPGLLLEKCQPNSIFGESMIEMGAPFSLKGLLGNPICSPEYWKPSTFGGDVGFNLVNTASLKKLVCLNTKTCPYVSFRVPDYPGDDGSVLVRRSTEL
The experiment can be described thus: Inhibition of mouse COX1 in mouse J774 cells assessed as PGE2 production by radioimmunoassay. It is filed as cell-based.

The target in experiment [2] is T2, Prostaglandin G/H synthase 2 (Mus musculus, UniProt Q05769).
T2 sequence (Q05769 whole entry): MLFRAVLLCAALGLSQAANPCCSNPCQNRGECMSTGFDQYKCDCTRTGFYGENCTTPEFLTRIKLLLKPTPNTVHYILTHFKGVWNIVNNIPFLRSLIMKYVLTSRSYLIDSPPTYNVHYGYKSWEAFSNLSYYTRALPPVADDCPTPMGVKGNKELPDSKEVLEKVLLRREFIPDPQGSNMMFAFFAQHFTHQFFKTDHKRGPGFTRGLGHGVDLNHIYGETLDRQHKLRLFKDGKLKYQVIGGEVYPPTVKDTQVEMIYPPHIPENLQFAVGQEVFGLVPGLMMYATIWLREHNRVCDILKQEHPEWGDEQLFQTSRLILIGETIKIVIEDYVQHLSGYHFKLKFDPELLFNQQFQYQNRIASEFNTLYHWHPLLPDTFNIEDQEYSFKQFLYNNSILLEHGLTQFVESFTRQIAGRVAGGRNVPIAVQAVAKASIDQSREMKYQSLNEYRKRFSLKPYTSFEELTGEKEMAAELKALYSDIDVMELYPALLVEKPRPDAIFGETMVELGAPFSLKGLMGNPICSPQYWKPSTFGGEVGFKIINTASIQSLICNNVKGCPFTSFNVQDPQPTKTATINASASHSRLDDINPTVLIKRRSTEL
The experiment can be described thus: Inhibition of mouse COX2 in LPS-stimulated mouse J774 cells assessed as PGE2 production by radioimmunoassay. The class given is cell-based. The procedure, abridged: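 J774 cells in serum-free medium were stimulated with E. coli LPS (10 µg/mL) for 24 h to induce COX-2, with or without compound present. Supernatant PGE2 was measured by radioimmunoassay. Percent inhibition was taken against control; triplicate wells, mean of three experiments; IC50 from a variable-slope sigmoidal fit.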

The subject of a further experiment is J774. The experiment can be described thus: Selectivity index, ratio of IC50 for mouse COX1 in mouse J774 cells to IC50 for mouse COX2 in LPS-stimulated mouse J774 cells. The class given is cell-based. The procedure, abridged: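 The ratio is IC50(COX-1)/IC50(COX-2), both from J774 cells. For COX-1, cells were given a 15 min compound pretreatment and then 15 µM arachidonic acid for 30 min. For COX-2, cells were exposed to LPS (10 µg/mL) for 24 h with compound. In both, PGE2 was measured by radioimmunoassay and IC50 came from a sigmoidal fit of the means of three experiments.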

Another experiment is filed under the species Homo sapiens. The experiment can be described thus: Selectivity index, ratio of IC50 for human COX1 to IC50 for human COX2 by whole blood assay. The procedure, abridged: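 Human whole blood from three healthy donors (no NSAID for 2 weeks); compounds in DMSO at final 0.01–1000 µM. COX-2: heparinized blood from aspirin-pretreated donors (300 mg, 48 h) with LPS 10 µg/mL, 24 h, 37 °C; plasma PGE2 by RIA. COX-1: blood clotted 1 h, 37 °C; serum TXB2 by RIA. Mean % inhibition vs vehicle; IC50(COX-1)/IC50(COX-2).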

For experiment [3], the system named is Rattus norvegicus. The experiment can be described thus: Antiinflammatory activity against carrageenan-induced edema in rat assessed as paw volume at 20 mg/kg, po […]. The class given is functional. The procedure, abridged: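 Carrageenan (0.1 mL of 1.0%) was injected intraplantar into Sprague-Dawley or Wistar rats (150-200 g). Compound was given po at 20 mg/kg 3 h 30 min after carrageenan. Right hind paw volume was measured by plethysmometer 4 h after carrageenan and compared with saline/carrageenan controls. Values are in mL, with 5-6 rats per group.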

Experiment [4] concerns Rattus norvegicus. The experiment can be described thus: Antiinflammatory activity against carrageenan-induced hyperalgesia in rat assessed as paw pressure at 20 mg/kg, po after 120 mins. The class given is functional. The procedure, abridged: (§1)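 Rats received carrageenan (0.1 mL, 1%) intraplantar 4 h before the test, then compound at 20 mg/kg po. Nociceptive threshold was measured with an analgesimeter (Leighton method) before and 30, 60 and 120 min after treatment, with a 250 g cutoff. Groups had 5-6 rats; mean ± SEM, ANOVA with Fisher's PLSD post hoc.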

For experiment [5], the system named is Rattus norvegicus. The experiment can be described thus: Antiinflammatory activity against carrageenan-induced hyperalgesia in rat assessed as paw pressure at 20 mg/kg, po after 30 mins. It is filed as functional. The procedure, abridged:
as §1

The subject of experiment [6] is Rattus norvegicus. The experiment can be described thus: Antiinflammatory activity against carrageenan-induced hyperalgesia in rat assessed as paw pressure at 20 mg/kg, po after 60 mins. It is filed as functional. In short, it runs like this: as §1
For experiment [7], the system named is Mus musculus. The experiment can be described thus: Antinociceptive activity against acetic acid-induced abdominal constriction in Swiss albino mouse assessed as reduction in number of writhes at 20 mg/kg, po. It is filed as functional, organism-based. Also on record: dose 20 mg/kg. As to conditions: Abdomen. In short, it runs like this: (§2)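 Male Swiss albino mice (23-25 g) were dosed per os, with CMC as vehicle, 30 min before 0.6% acetic acid. Stretching movements were counted for 10 min, starting 5 min after acetic acid (Koster method). Results are mean ± SEM; ANOVA with Fisher's PLSD, versus vehicle-treated mice.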

Experiment [8] has as its system Mus musculus. The experiment can be described thus: Antinociceptive activity against acetic acid-induced abdominal constriction in Swiss albino mouse assessed as number of writhes at 20 mg/kg, po. The class given is functional, Abdomen. The procedure, abridged:
as §2

In experiment [9] the test system is Mus musculus. The experiment can be described thus: Antinociceptive activity against acetic acid-induced abdominal constriction in Swiss albino mouse assessed as number of writhes at 10 mg/kg, po. The class given is functional, Abdomen. The procedure, abridged:
as §2

Experiment [10] concerns the target Prostaglandin G/H synthase 1 (Homo sapiens, UniProt P23219). The experiment can be described thus: Inhibition of COX1 in human whole blood allowed to clot assessed as TXB2 production.
The target in experiment [11] is T3, Prostaglandin G/H synthase 2 (Homo sapiens, UniProt P35354).
T3 sequence (P35354 whole entry): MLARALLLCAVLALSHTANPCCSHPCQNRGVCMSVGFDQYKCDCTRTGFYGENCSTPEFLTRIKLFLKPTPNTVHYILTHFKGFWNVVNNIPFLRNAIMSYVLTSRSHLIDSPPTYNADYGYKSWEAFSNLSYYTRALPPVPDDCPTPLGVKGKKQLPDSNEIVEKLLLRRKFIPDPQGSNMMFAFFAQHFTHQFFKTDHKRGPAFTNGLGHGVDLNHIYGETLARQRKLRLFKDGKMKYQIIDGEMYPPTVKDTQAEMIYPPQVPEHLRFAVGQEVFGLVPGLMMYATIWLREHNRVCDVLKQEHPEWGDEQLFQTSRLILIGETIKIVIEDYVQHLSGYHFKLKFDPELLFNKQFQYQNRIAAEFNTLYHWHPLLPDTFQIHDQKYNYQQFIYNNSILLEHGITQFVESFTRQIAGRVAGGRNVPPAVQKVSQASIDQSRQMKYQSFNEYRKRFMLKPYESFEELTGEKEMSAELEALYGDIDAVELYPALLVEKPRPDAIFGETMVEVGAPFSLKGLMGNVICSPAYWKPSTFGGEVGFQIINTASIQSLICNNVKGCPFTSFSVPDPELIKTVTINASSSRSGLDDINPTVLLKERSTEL
The experiment can be described thus: Inhibition of COX2 in human whole blood assessed as effect on thrombin-induced TXB2 production. The class given is tissue-based.

Calls of active or inactive are those of the source.

What is called IC50 is the point on the concentration scale where inhibition reaches its midpoint.

Chain of Prostaglandin G/H synthase 1 (Homo sapiens, UniProt P23219) (P23219 whole entry): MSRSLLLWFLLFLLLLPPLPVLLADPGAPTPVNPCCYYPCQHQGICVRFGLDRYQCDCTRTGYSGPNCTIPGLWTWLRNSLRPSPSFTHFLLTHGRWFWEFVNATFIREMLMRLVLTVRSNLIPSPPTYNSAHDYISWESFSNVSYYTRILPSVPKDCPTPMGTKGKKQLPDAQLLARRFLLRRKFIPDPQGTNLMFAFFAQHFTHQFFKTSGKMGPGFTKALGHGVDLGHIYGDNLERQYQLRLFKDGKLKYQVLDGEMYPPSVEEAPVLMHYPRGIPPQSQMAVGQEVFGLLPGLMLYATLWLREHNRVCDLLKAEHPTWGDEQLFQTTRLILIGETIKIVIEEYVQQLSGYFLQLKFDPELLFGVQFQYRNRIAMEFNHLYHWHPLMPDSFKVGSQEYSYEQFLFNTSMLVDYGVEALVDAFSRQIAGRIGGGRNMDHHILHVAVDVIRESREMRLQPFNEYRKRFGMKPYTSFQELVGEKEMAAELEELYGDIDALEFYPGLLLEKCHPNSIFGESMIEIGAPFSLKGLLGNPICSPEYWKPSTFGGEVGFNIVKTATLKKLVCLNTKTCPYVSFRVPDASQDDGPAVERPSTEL

As for `CCOCCc1cc(-c2ccc(S(C)(=O)=O)cc2)n(-c2ccc(C(F)(F)F)cc2)c1C`, the IC50 in experiment [1] is above 100000 nM; in [2] it was 85 nM. The Ratio IC50 in the experiment with J774 was above 1180.

On to `COCCc1cc(-c2ccc(S(C)(=O)=O)cc2)n(-c2ccc(C(F)(F)F)cc2)c1C`, for which the values for the IC50 in experiment [1] and in [2] were above 100000 nM and 49 nM, respectively. The Ratio IC50 in the experiment with J774 was above 2040.

Consider `CS(=O)(=O)c1ccc(C2=C(c3ccccc3)C(=O)OC2)cc1`, for which the Ratio IC50 in the experiment filed under Homo sapiens is above 200.

Turning to `COCCc1cc(-c2ccc(S(C)(=O)=O)cc2)n(-c2ccc(F)cc2)c1C`, the figures for the IC50 in [1] and in [2] were above 100000 nM and 18 nM, respectively. Further, in the experiment with J774, the Ratio IC50 is above 5560.

As for `CCOC(=O)Cc1cc(-c2ccc(S(C)(=O)=O)cc2)n(-c2ccccc2)c1C`, the Ratio IC50 in the experiment on J774 is above 2500.

Regarding `CCOCCc1cc(-c2ccc(S(C)(=O)=O)cc2)n(-c2ccccc2)c1C`, the results for the half-inhibitory concentration (IC50) in experiment [1] and in experiment [2] were above 100000 nM and 15 nM, respectively. The Activity in the experiment with Rattus norvegicus [3] was 1.37 mL; in the experiment on Rattus norvegicus [4] it was 49.1 g; in the experiment with Rattus norvegicus [5] it was 59.6 g; in the experiment with Rattus norvegicus [6], 53.8 g; in the experiment with Mus musculus [8] it was 11.4; in the experiment on Mus musculus [9], 26.5. In the experiment with J774, the Ratio IC50 was above 6670. For the same compound, the result with Mus musculus [7] was Active.

For the compound `CCCOCCc1cc(-c2ccc(S(C)(=O)=O)cc2)n(-c2ccc(F)cc2)c1C`, the half-inhibitory concentration (IC50) in experiment [1] is above 100000 nM; in [2], 30 nM. In addition, the Activity with Rattus norvegicus [3] was determined as 1.45 mL; in the experiment on Rattus norvegicus [4], 52.7 g; in the experiment on Rattus norvegicus [5], 52.4 g; in the experiment with Rattus norvegicus [6], 56.8 g; in the experiment with Mus musculus [8], 16.7; in the experiment on Mus musculus [9], 38.1. Moreover, in the experiment on J774, the Ratio IC50 was above 3330. Besides, in the experiment with Mus musculus [7], the result was Active.

Regarding `CCCOCCc1cc(-c2ccc(S(C)(=O)=O)cc2)n(-c2ccc(C(F)(F)F)cc2)c1C`, the concentration for half-maximal inhibition (IC50) was above 100000 nM in experiment [1] and 110 nM in [2]. Further, the Ratio IC50 with J774 is above 909.

Regarding `CCCOCCc1cc(-c2ccc(S(C)(=O)=O)cc2)n(-c2ccccc2)c1C`, the concentration for half-maximal inhibition (IC50) in experiment [1] was above 100000 nM; in experiment [2] it was 18 nM; in [10], 86000 nM; in [11], 1300 nM. The Activity in the experiment on Rattus norvegicus [3] worked out at 1.41 mL; with Rattus norvegicus [4] it was 50.6 g; with Rattus norvegicus [5], 56.3 g; in the experiment on Rattus norvegicus [6], 59.4 g; in the experiment on Mus musculus [8], 13.6; in the experiment on Mus musculus [9] it was 27.43. The Ratio IC50 is 66 in the experiment filed under Homo sapiens and above 5560 in the experiment on J774. In the experiment with Mus musculus [7], the outcome was Active.

On to `CCOC(=O)Cc1cc(-c2ccc(S(C)(=O)=O)cc2)n(-c2ccc(C(F)(F)F)cc2)c1C`, for which, in the experiment on J774, the Ratio IC50 is above 1600.

For the compound `CCOC(=O)Cc1cc(-c2ccc(S(C)(=O)=O)cc2)n(-c2ccc(C)cc2)c1C`, the Ratio IC50 with J774 was above 208.

As to `CCOCCc1cc(-c2ccc(S(C)(=O)=O)cc2)n(-c2ccc(F)cc2)c1C`, the IC50 in experiment [1] was above 100000 nM; in experiment [2], 47 nM. In addition, in the experiment with J774, the Ratio IC50 was above 2130.

For the compound `COCCc1cc(-c2ccc(S(C)(=O)=O)cc2)n(-c2ccccc2)c1C`, the figures for the IC50 in experiment [1] and in experiment [2] were above 100000 nM and 48 nM, respectively. Moreover, the Ratio IC50 with J774 is above 2080.
